Screens deposited in PubChem BioAssay by several laboratories.
Cneo AK release: Cryptococcus neoformans lysis via adenylate kinase release; C. neoformans lysis, adenylate kinase release luminescence, 4 h; normalised: neutral wells 0, clomiphene wells 100; lysis activity, % at 15 µM; actives 0.2% (n = 360,000); AID 651654;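 active means mean lysis activity across replicates of at least 80%, whatever share of replicates individually reach that level; inactive means mean lysis activity below 80%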
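Material – Cryptococcus neoformans yeast cells · Quantity – 5 × 10^6 yeast cells/mL · Buffer or medium – YPD medium · Compound – single dose · Timing – 4 h static compound exposure, 37 °C, read 1 h post-reagent · Signal – adenylate kinase release luminescence · Read-out basis – lysis from increased AK signal · Benchmarks – Clomiphene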
Ecoli rRNA inh: selective bacterial rRNA inhibition in E. coli | E. coli WT GFP vs humanized-ribosome RFP mutants, fluorescence, 24 h; hits give low values; DMSO median 0, no signal -100 | GFP signal change (wild-type ribosome), % (concentration not given with the values) | actives 1.6% (n = 350,000) | AID 720706;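 active means significant combined selectivity score with lowered wild-type GFP, culture density cut under 30%, mutant RFP and density less affected; inactive means any of these conditions unmet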
SKN-1 block: C. elegans SKN-1 inhibition | C. elegans VP596 Pgst-4::GFP/RFP ratio, acrylamide-induced, 24 h | inhibition, % at 21.8 µM | actives 0.49% (n = 360,000) | AID 624304;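 active means interference check ratio from 0.5 to 1.5 plus GFP to RFP signal ratio inhibition reaching or exceeding a fixed threshold, cut at about 30% in these data, passing the limit was not always enough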
iPSC survival up: hiPSC single-cell survival enhancement; survival enhancement, % at 20 µM; AID 602274; ATPlite luminescence; 100% = ROCK inhibitor wells, 0% = DMSO; actives 0.044% (n = 360,000); in the data active means survival enhancement above about 18%;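 further: cells exposed to compounds for 16 hours before the ATP read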
DAGLB inh: diacylglycerol lipase beta (human) inhibition; Q8NCG7; HEK293T DAGLB membrane lysate, EnzChek fluorogenic substrate; actives 0.059% (n = 340,000); AID 504411; inhibition, % at 5.17 µM; in the data active means inhibition above about 34%;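 further: 0% = enzyme with vehicle and 100% = wells lacking enzyme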
Target sequence (Q8NCG7 whole entry, looked up): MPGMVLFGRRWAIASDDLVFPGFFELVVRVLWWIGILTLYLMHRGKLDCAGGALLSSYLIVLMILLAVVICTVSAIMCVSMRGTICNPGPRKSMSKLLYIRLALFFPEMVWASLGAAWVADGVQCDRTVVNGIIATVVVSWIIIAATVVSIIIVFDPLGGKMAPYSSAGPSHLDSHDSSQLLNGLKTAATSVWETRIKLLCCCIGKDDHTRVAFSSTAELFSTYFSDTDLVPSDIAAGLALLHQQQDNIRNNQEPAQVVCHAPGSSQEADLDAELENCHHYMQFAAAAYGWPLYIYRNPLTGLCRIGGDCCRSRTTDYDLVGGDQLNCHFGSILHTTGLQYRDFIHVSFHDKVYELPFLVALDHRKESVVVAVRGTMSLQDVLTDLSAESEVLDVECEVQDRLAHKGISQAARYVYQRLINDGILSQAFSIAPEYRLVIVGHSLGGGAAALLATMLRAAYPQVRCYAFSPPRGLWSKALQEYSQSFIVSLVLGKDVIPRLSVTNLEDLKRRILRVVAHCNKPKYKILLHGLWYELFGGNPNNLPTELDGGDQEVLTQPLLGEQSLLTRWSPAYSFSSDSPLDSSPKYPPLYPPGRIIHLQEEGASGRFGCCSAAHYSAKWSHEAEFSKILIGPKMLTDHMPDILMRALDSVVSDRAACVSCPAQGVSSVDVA
MT1-MMP act inh: inhibitors of human MT1-MMP activation; GFP/RFP ratio change, % at 20 µM; actives 0.061% (n = 360,000); HT1080 RFP-PRO-GFP cells, GFP/RFP ratio fluorescence, overnight; percent of plate control window, DMSO zero; P50281;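 active means GFP/RFP ratio change of at least 30% with cell ATP level not reduced by more than half and red fluorescence within 50% of control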
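Material: RFP-PRO-GFP reporter HT1080 cells. Dosing: single-point 20 µM compound, 1% DMSO. Controls: DMSO and RFP-L50D-GFP cell wells. Timing: cells overnight before dosing, compound overnight, 37 °C, 5% CO2. Measure: GFP/RFP fluorescence ratio.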
Starred values were filed as active, the others as inactive; x = not tested or not shown. Most compounds without a hit are left out; they make up all but 1.8% or so of the library.

SMILES	Cneo AK release	Ecoli rRNA inh	SKN-1 block	iPSC survival up	DAGLB inh	MT1-MMP act inh
C[C@H](NC(=O)C[C@H]1CC[C@H](NC(=O)C2CCOCC2)[C@H](CO)O1)c1ccccc1	-1	-1	x	x	x	x
CO[C@@H]1CN(C)C(=O)c2ccc(NS(=O)(=O)c3ccc(Cl)cc3)cc2OC[C@@H](C)NC[C@@H]1C	2	1	x	x	x	x
O=c1c2c([nH]c3ccc(Br)cc13)CCCC2	0	x	22	2	0	-1
CN1C(=O)c2cc(NC(=O)c3cccc(F)c3)ccc2OC[C@@H]2O[C@H](CC(=O)NCC3CCCCC3)CC[C@H]21	-2	-14	x	x	x	x
OC(c1ccccc1)(c1nc(-c2cc3ccccc3o2)cs1)C(F)(F)F (stereo not drawn)	1	-38*	23	5	x	-5
COc1ccc(C2c3ccc4ccccc4c3Oc3ncn(CCO)c(=N)c32)cc1OC (stereo not drawn)	-1	-3	-4	-1	-5	0
Cn1c(N)c(C(=O)COC(=O)CCc2nc3ccccc3s2)c(=O)n(C)c1=O	0	-10	-2	1	-5	0
C(=N\Nc1nc2ccccc2[nH]1)/c1ccccc1	0	-53	1	0	4	8
COc1ccc(-c2cn(-c3ccc(Cl)cc3)c3[n+]2CCCCC3)cc1	x	-35*	-3	0	2	4
CCOC(=O)c1c(C)nc(C(Cl)(Cl)Cl)nc1N	-3	-37*	17	0	-4	0
COc1cccc(CC(=O)OCC(=O)Nc2nnc(-c3ccccc3)o2)c1	0	-27*	2	0	1	5
C[C@H](CO)N1C[C@H](C)[C@H](CN(C)Cc2ccc3c(c2)OCO3)Oc2ncc(-c3cc4ccccc4o3)cc2C1=O	x	6	x	x	x	x
Cc1cc(S(=O)(=O)Nc2cccnc2)c(C)s1	0	x	-14	0	0	-2
COc1cccc(/C=C2\CC(C)Cc3c2nc2ccccc2c3C(=O)O)c1OC (stereo not drawn)	-13	-5	40*	1	4	0
Cc1ccc(-n2nnc(-c3nccs3)n2)cc1	-4	-10	29	-3	-9	8
Cc1ccc(SC2=C[C@@]3(O)CC[C@@H](O)[C@@](Sc4ccc(C)cc4)(C2=O)[C@H]3O)cc1	x	-25*	-2	-1	x	4
CCOc1ccc(-n2c(=S)sc3c(=O)[nH]c(SCC(=O)C(C)(C)C)nc32)cc1	0	-29*	7	-2	11	8
Cc1cccc(Nc2nc(N)c([N+](=O)[O-])c(N3CCOCC3)n2)c1	-7	-24*	-5	2	-1	1
Cc1ccccc1-n1cc(-c2ccc(Br)cc2)nc1SCC(N)=O	4	-41*	-21	0	x	2
Cc1cccc(-n2c(-c3ccc(Br)o3)n[nH]c2=S)c1	x	-20*	-2	1	-1	3
Cc1sc2ncnc(N3CCCC(C)C3)c2c1C (stereo not drawn)	-3	-28*	8	0	-4	-2
O=C(Nc1ccc(Br)cc1Br)C1CC(=O)N(Cc2ccccc2)C1 (stereo not drawn)	0	-34*	-3	0	2	2
CC(=O)Nc1ccc(S(=O)(=O)N(C)CC(=O)NNC(=O)c2cccs2)cc1	-4	10	42*	0	0	-3
CCC(=O)N[C@@H]1CC[C@@H](CCNC(=O)Nc2ccc(F)cc2)O[C@H]1CO	1	2	x	x	x	x
CCC(C(=O)O)N1C(=O)/C(=C/C(C)=C/c2ccccc2)SC1=S (stereo not drawn)	x	-37	0	0	11	-3
SMILES	Cneo AK release	Ecoli rRNA inh	SKN-1 block	iPSC survival up	DAGLB inh	MT1-MMP act inh
Clc1ccc(C=Cc2ccccn2)cc1	1	-18	72*	-5	-4	0
CN(C)CC(=O)N[C@H]1C=C[C@H](CC(=O)O)O[C@@H]1CO	x	1	x	x	x	x
O=C(Nc1ccccc1Cl)N1C[C@@H]2[C@H](c3ccccc31)[C@@H](CO)N2Cc1ccncc1	2	-11	x	x	x	x
O=C(Cc1cccnc1)N1CC(=O)N2[C@@H](CO)[C@H](c3ccc(C4=CCCC4)cc3)[C@@H]2C1	x	1	x	x	x	x
CN(C)CCCNc1ccc(-c2cc(Nc3cccc(Cl)c3)ncn2)cn1	2	-20*	3	-4	2	8
c1ccc(-c2nc3cc4ccccc4cc3[nH]2)nc1	-19	x	42*	-4	-1	11
CC(C)CCN(C(=O)Nc1ccc(Cl)cc1)C1CCN(C(C)C)CC1	x	-35*	13	0	-1	6
Cc1ccc(C(=O)n2nc(-c3cccnc3)nc2N)cc1	-6	x	37*	0	0	2
Cc1ccc(C)c(OCCC(=O)Nc2cccc(S(=O)(=O)NC3=NCCCCC3)c2)c1	-1	-22*	-9	0	-5	7
COc1ccc(-n2cc(-c3ccc(OC(F)F)cc3)[n+]3c2CCCCC3)cc1	x	-2	-2	-2	2	-4
Cc1ccc(S(=O)(=O)Nc2ccc3c(c2)C(=O)N([C@H](C)CO)C[C@@H](C)[C@H](CN(C)C(=O)Nc2c(C)noc2C)O3)cc1	-3	-1	x	x	x	x
O=C(Nc1ccccc1Br)C1CCN(S(=O)(=O)c2cccs2)CC1	-4	-16*	0	-2	-2	3
FC(F)(F)c1ccc(-c2csc(-c3ccno3)n2)cc1	x	4	44*	0	-9	-1
ClCC1CSC(=NC23CC4CC(CC(C4)C2)C3)O1 (stereo not drawn)	x	-15	-10	-2	-5	-6
C[C@H](NC(=O)C[C@@H]1C[C@@H]2c3cc(NC(=O)CC4CC4)ccc3O[C@@H]2[C@H](CO)O1)c1ccccc1	53	-2	x	x	x	x
O=C(Nc1cc(F)ccc1F)N[C@@H]1CC[C@H](CCn2cc(C3CCCC3)nn2)O[C@H]1CO	x	-2	x	x	x	x
C[C@H](O)[C@@H]1CN2CCc3ccc(-c4ccc5c(c4)OCO5)cc3[C@@H]2C[C@@H]1N(C)C(=O)NC1CCCCC1	x	-7	x	x	x	x
Fc1ccc(/C=C/c2nnc(-c3cccs3)o2)cc1	x	4	54*	-3	-8	1
COc1ccc(OCCCC(=O)Nc2cccc([N+](=O)[O-])c2)cc1	-3	x	10	0	-3	-2
